The record followed here is PubChem BioAssay AID1665 (Sanford-Burnham Center for Chemical Genomics, 2009).

Out of some 190,000 compounds screened, about 590 (0.31%) were called active.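 Rule for the calls: active = nuclear translocation activity above 50% at 5 µM, with a well cell count of 50 or more; inconclusive = wells under 50 cells across six images, flagged as toxic; inactive = the rest.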 The entries come from a sample that favours actives as a whole.

The assay is described as follows: beta-catenin nuclear localization change in HeLa – imaging, HeLa cells, immunofluorescence, high-content, primary screen (AID 1665).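 For nuclear translocation activity: plate controls were DMSO negative control for no effect and GSK-3 inhibitor IX positive control for full effect.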 As to conditions: at 5 µM; cell count: HeLa beta-catenin nuclear translocation, measured here: cell count, cytotoxicity flag; nuclear translocation activity: stronger effect = higher value. The essentials: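 Test system: HeLa cells, endogenous beta-catenin; Compound: single 5 µM dose plus 0.02–20 µM confirmation series; Times: compound exposure 24 h at 37°C; Signal: fluorescence imaging of beta-catenin antibody stain plus DAPI; Read-out: % activation, nuclear-to-cytoplasmic median beta-catenin signal ratio per cell.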
In the case of `Cc1cccc(N=C2NC(=O)/C(=C/c3cn(C)c4ccccc34)S2)c1`, the cell count was determined as 1040 cells and the nuclear translocation activity is 0.7% (inactive).
Take `COc1ccc(-c2nn(C)c(=O)c3ccccc23)cc1CNC(=O)C1CCCCC1`: the cell count stood at 1350 cells and the nuclear translocation activity was 0.1% (inactive).
As to `CC12C(=O)N(c3ccccc3)C(=O)C1C(c1ccccc1)N1CCCN12` (stereo unspecified), the cell count was determined as 1080 cells and the nuclear translocation activity was -5.7% (inactive).
For `O=C(Nc1cccnc1)c1cc([N+](=O)[O-])ccc1Cl`, the cell count was determined as 1370 cells and the nuclear translocation activity was -0.7% (inactive).
In the same order, the values of `COc1ccc(Cl)cc1C(=O)NNC(=O)c1nc2nc(C)cc(C)n2n1` are 1330 cells and 1.2% (inactive).
Take `Cc1cc(=O)[nH]c(N/N=C/c2ccc3c(c2)OCCO3)n1`: the cell count came out at 1320 cells and the nuclear translocation activity was -0.5% (inactive).
In the same order, the values of `C/C(=N\NC(=O)c1cccnc1)c1ccc(-c2ccccc2)cc1` are 1160 cells and -0.7% (inactive).
As to `CCCCCCCCCCCCN1C(=O)CSC1c1cccnc1` (stereo unspecified), the cell count was determined as 1170 cells and the nuclear translocation activity was -0.9% (inactive).
For `COc1ccc(CNC(=O)C2CC(c3ccc(C(F)(F)F)cc3)=NO2)cc1` (stereo unspecified), in that order: 1110 cells and 2.2% (inactive).
Take `O=[N+]([O-])c1ccc2nc(-c3ccccn3)[nH]c2c1`: the cell count was found to be 1380 cells and the nuclear translocation activity is -0.1% (inactive).
In the same order, the values of `CCOC(=O)N/N=C1\CC(C)S(=O)(=O)c2ccc(Cl)cc21` (stereo unspecified) are 1360 cells and 0.2% (inactive).
In the same order, the values of `Cc1ccc2[nH]c(=O)c(CC=C(Cl)Cl)c(C)c2c1` are 484 cells and -1.1% (inactive).
In the same order, the values of `CCOc1ccc(/C(O)=C2\C(=O)C(=O)N(c3ccc(OC)cc3)C2c2ccccc2[N+](=O)[O-])cc1` (stereo unspecified) are 1260 cells and -0.5% (inactive).
On to `CCN(CC)c1ccc(/C=N/NC(=O)c2cnccn2)c(O)c1`, for which the cell count came out at 1050 cells and the nuclear translocation activity is 12.5% (inactive).
Consider `Cc1onc(NC(=O)c2ccc([N+](=O)[O-])o2)c1Br`, for which the cell count came out at 1260 cells and the nuclear translocation activity was 5.1% (inactive).
On to `Cc1nn(CC(=O)N/N=C/c2ccc(F)cc2)c(C)c1[N+](=O)[O-]`, for which the cell count stood at 1290 cells and the nuclear translocation activity is 0.3% (inactive).
Consider `COc1ccc(Nc2nc(Cl)nc(NCc3ccco3)n2)cc1`, for which the cell count worked out at 1380 cells and the nuclear translocation activity is 3% (inactive).
`Cc1c(C(=O)N(Cc2ccccc2)Cc2cccnc2)cnn1-c1ccc(F)cc1`: the cell count came out at 1030 cells and the nuclear translocation activity is 0.4% (inactive).
Regarding `COc1ccc(-c2cc(C(=O)NCc3ccco3)no2)cc1OC`, the cell count was found to be 1220 cells and the nuclear translocation activity was -1.7% (inactive).
With `CCOC(=O)C1CCN(c2c(Nc3cc(C)cc(C)c3)c(=O)c2=O)CC1`, the cell count came out at 1340 cells and the nuclear translocation activity is 0.9% (inactive).
On to `O=[N+]([O-])c1cccc2ncccc12`, for which the cell count came to 1340 cells and the nuclear translocation activity is -0.4% (inactive).
In the case of `COc1ccc(CNC(=O)C(Cc2ccccc2)n2cccc2)cc1` (stereo unspecified), the cell count was found to be 1270 cells and the nuclear translocation activity was -0.6% (inactive).
Turning to `Cc1ccccc1-c1nc(C#N)c(NCc2ccco2)o1`, the cell count is 1080 cells and the nuclear translocation activity was -3.1% (inactive).
As for `O=C(COc1ccccc1)N1CCN=C1SCc1cccc(F)c1`, the cell count was 1330 cells and the nuclear translocation activity was 0.4% (inactive).
In the case of `Cc1ccc(S(=O)(=O)NC(=O)N2CCCC(C)(C)C2)cc1`, the cell count amounted to 1150 cells and the nuclear translocation activity was 0.1% (inactive).
Take `Cc1ccc2c(C)c(C(=O)N3CCC(N4CCC(C(=O)NC5CC5)CC4)CC3)oc2c1`: the cell count turned out to be 1360 cells and the nuclear translocation activity is 1.4% (inactive).
For `Cc1cc(C)nc(SCc2cn3c(C)cc(C)nc3n2)n1`, in that order: 1340 cells and -0.4% (inactive).
As to `COc1cc(NC(=O)c2ccc(CNc3c(N4CCCC4)c(=O)c3=O)cc2)cc(OC)c1OC`, the cell count turned out to be 1340 cells and the nuclear translocation activity is -0.2% (inactive).
In the same order, the values of `COc1ccc(C2=NOC(C(=O)NCc3ccco3)C2)cc1OC` (stereo unspecified) are 701 cells and 166% (active).
For the molecule `CCOC(=O)c1ccc(-c2ccc(C(=O)Nc3cccnc3)o2)cc1`, the cell count is 659 cells and the nuclear translocation activity is 56.9% (active).
As for `C/C(=N/NC(=O)CN1CCN(S(=O)(=O)c2ccc(Br)cc2)CC1)c1ccncc1`, the cell count stood at 1320 cells and the nuclear translocation activity is -0.5% (inactive).
Regarding `Cc1cc(C(=O)NCCc2ccc(Cl)cc2)n(-c2ccccc2)n1`, the cell count was 1320 cells and the nuclear translocation activity is -0.3% (inactive).
For `CC1=NNC(=O)C1CCC(=O)N/N=C(\C)c1ccc(Cl)cc1` (stereo unspecified), the cell count came out at 1240 cells and the nuclear translocation activity was 0.6% (inactive).
Regarding `CCCc1nnc(NC(=O)c2cc(OC)cc(OC)c2)s1`, the cell count came out at 878 cells and the nuclear translocation activity was -2.3% (inactive).
`CCOc1ccccc1N1CN(Cc2ccccc2)CNC1=S`: the cell count amounted to 1340 cells and the nuclear translocation activity is -1.3% (inactive).
In the same order, the values of `COc1ccc(OCC(=O)NNC(=O)c2cccc(C)c2)cc1` are 1060 cells and -0.2% (inactive).
On to `CN(C)C(=O)c1coc2nc3ccccc3nc12`, for which the cell count was found to be 1300 cells and the nuclear translocation activity was -0.3% (inactive).
For `CSC1=NCCN1C(=O)Cc1cccc2ccccc12`, the cell count was 1340 cells and the nuclear translocation activity is 0.5% (inactive).
With `O=C(O)c1ccccc1OCc1ccccc1Cl`, the cell count turned out to be 1320 cells and the nuclear translocation activity is -1.2% (inactive).
In the case of `CC(C)Sc1nnc([C@H](Cc2ccccc2)NC(=O)OC(C)(C)C)o1`, the cell count was 1410 cells and the nuclear translocation activity is 0.4% (inactive).
In the case of `COc1cc(/C=C(\C#N)c2nc3c(s2)CC(C)CC3)ccc1O` (stereo unspecified), the cell count was 1440 cells and the nuclear translocation activity was 2.5% (inactive).
With `CCC1=NN2C(=N)/C(=C/c3cc(C)n(-c4ccccc4)c3C)C(=O)N=C2S1`, the cell count worked out at 1350 cells and the nuclear translocation activity was -0.8% (inactive).
For `Cc1cc(C)cc(OCC(=O)O/N=C(\N)Cc2ccc([N+](=O)[O-])cc2)c1`, in that order: 1030 cells and -2.4% (inactive).
For the molecule `Oc1c(C=Nc2cccc3nsnc23)ccc2ccccc12`, the cell count stood at 317 cells and the nuclear translocation activity is 154% (active).
As to `COC(=O)c1ccc(S(=O)(=O)NCc2ccccc2)n1C`, the cell count was determined as 1270 cells and the nuclear translocation activity is 0.3% (inactive).
For the molecule `C=CC1C(OC2OC(CO)C(O)C(O)C2O)OC=C(C(=O)OC)C1CC1CC(=O)CC(CC(=O)CCc2ccc(O)cc2)O1` (stereo unspecified), the cell count turned out to be 387 cells and the nuclear translocation activity was 79.8% (active).
On to `Cc1nc(-c2nnc(SCC(=O)Nc3cc(C(F)(F)F)cc(C(F)(F)F)c3)n2C)cs1`, for which the cell count came to 1370 cells and the nuclear translocation activity was -0.7% (inactive).
`CCN1CCN(c2nc(Nc3cccc(F)c3)nc(N)c2[N+](=O)[O-])CC1`: the cell count was determined as 1210 cells and the nuclear translocation activity is -1.4% (inactive).
In the same order, the values of `Cc1ccc(C(=O)Nc2nc(N)n(-c3ccccc3)n2)cc1` are 1180 cells and -1.1% (inactive).
Take `NC(=O)N/N=C\c1cccs1`: the cell count turned out to be 1280 cells and the nuclear translocation activity is 0.1% (inactive).
For `O=C(NC1CCCCC1)c1cc(C2CC2)on1`, the cell count worked out at 1290 cells and the nuclear translocation activity is -0.2% (inactive).
As for `Cc1ccc(/C=N/NC(=O)CSc2ccccn2)o1`, the cell count came out at 1300 cells and the nuclear translocation activity is 0.7% (inactive).
`C=CCSC(CC)(CC)C(N)=O`: the cell count came to 1320 cells and the nuclear translocation activity is 0.1% (inactive).
On to `O=C(Nc1ccc(S(=O)(=O)Nc2nccs2)cc1)c1cccc(S(=O)(=O)N2CCOCC2)c1`, for which the cell count turned out to be 1290 cells and the nuclear translocation activity is 0.8% (inactive).
In the same order, the values of `Cc1ccc(C2CC(=O)NC(SCC(=O)OCc3ccccc3)=C2C#N)o1` (stereo unspecified) are 922 cells and 47.9% (inactive).
For the molecule `CCOC(=O)Cc1cc(=O)[nH]c(/N=C(\N)Nc2ccc(OC)cc2)n1`, the cell count stood at 1300 cells and the nuclear translocation activity is -0.7% (inactive).
For the molecule `CC(=O)NNC(=O)c1csc(Cc2c(Cl)sc3ccc(Cl)cc23)n1`, the cell count was found to be 1250 cells and the nuclear translocation activity is -0.8% (inactive).
`Cc1ccc(N2NC(=O)/C(=C/C=C/c3ccco3)C2=O)cc1C`: the cell count amounted to 1100 cells and the nuclear translocation activity was 1.3% (inactive).
